Measurements of several laboratories.
Each line is one published result; the experiments were not run side by side.
Target: Wee1-like protein kinase (WEE1, Homo sapiens, UniProt P30291)

O=C(NCC1CCOCC1)c1n[nH]cc1NC(=O)c1c(F)cccc1F — remaining binding (binding; competition with immobilised ligand; 1 µM): 97%
Cc1cnn2ncc(-c3ccnc(N(C)C)n3)c2c1 — remaining binding (binding; 1 µM): 100%
Nc1ncc2c(n1)-c1c([nH]c3ccc(C#CC4CC4)cc13)CCCC2 — remaining binding (binding; competition with immobilised ligand; 1 µM): 87%
O=C(c1ccc(Nc2ncc(Cl)c(-c3ccc(Cl)s3)n2)cc1)N1CCC(N2CCCC2)CC1 — remaining binding (binding; competition with immobilised ligand; 1 µM): 11%
CN(CCCC(F)(F)F)c1nccc(-c2cnn3ncccc23)n1 — remaining binding (binding; 1 µM): 100%
COc1cnc(Nc2cccc(S(N)(=O)=O)c2)nc1N1CCN(c2ccccc2)CC1 — remaining binding (binding; competition with immobilised ligand; 1 µM): 100%
O=C(NCc1ncc(C(F)(F)F)cc1Cl)c1ccc2c(c1)C1(CCS(=O)(=O)CC1)[C@@H](C1CC1)N2S(=O)(=O)c1ccc(F)cc1 — remaining binding (cell-free assay; competition with immobilised ligand; 1 µM): 100%
C[C@@H]1CCN(c2nccc(-c3cnn4ncccc34)n2)C1 — remaining binding (binding; 1 µM): 100%
O=C(O)[C@@H]1[C@@H](Cn2nnc3ccccc3c2=O)CC[C@H]1C(=O)c1ccc(OCCC2CCOCC2)cc1 — remaining binding (cell-free assay; competition with immobilised ligand; 1 µM): 93%
N[C@H]1CCN(c2nccc(-c3cnn4ncccc34)n2)C1 — remaining binding (binding; 1 µM): 68%
C=CC(=O)N1CCC(C(=O)NCC(=O)N2CCN(c3nc(-c4cnc(N)nc4C(F)F)nc(N4CCOCC4)n3)CC2)CC1 — remaining binding (binding; competition with immobilised ligand; 1 µM): 89%
O=C(NCCCN1CCOCC1)c1ccc(Nc2nccc(-c3cc4ccccc4s3)n2)cc1 — remaining binding (binding; competition with immobilised ligand; 1 µM): 67%
Cc1nccc(COC(=O)N2C[C@@H]3[C@@H](CNC(=O)c4ccc5[nH]nnc5c4)[C@@H]3C2)n1 — remaining binding (cell-free assay; competition with immobilised ligand; 1 µM): 100%
C[C@@H](c1ccc(-n2cnc3c(N)ncnc32)cc1)N1CCc2nn(C)c(Cc3ccccc3)c2C1=O — remaining binding (binding; competition with immobilised ligand; 0.1 µM): 85%
CN(c1ccnc(CNc2nc(Nc3ccc4c(c3)CC(=O)N4)ncc2C(F)(F)F)n1)S(C)(=O)=O — remaining binding (cell-free assay; competition with immobilised ligand; 1 µM): 13%
Cc1cnc(Nc2ccc(C(=O)N3CCC(N4CCCC4)CC3)cc2)nc1-c1cc2ccccc2s1 — remaining binding (binding; competition with immobilised ligand; 1 µM): 4.2%
CCCOc1ccc([C@@H]2[C@@H](C(=O)O)[C@H](c3ccc4c(c3)OCO4)CN2CC(=O)Nc2c(CC)cccc2CC)cc1 — remaining binding (cell-free assay; competition with immobilised ligand; 1 µM): 95%
CNC(=O)[C@@H]1CC[C@@H](n2c(-c3ccc4cnccc4c3)nc3ccc(C(=O)NCc4cccc(C(N)=O)c4)cc32)C1 — remaining binding (binding; competition with immobilised ligand; 1 µM): 98%
CC(C)CC(=O)N1CCc2nc(-c3ccc(Br)cc3)nc(N(C)Cc3ccccc3)c2C1 — remaining binding (cell-free assay; competition with immobilised ligand; 0.1 µM): 100%
c1cnn2ncc(-c3ccnc(N4CCC45COC5)n3)c2c1 — remaining binding (binding; 1 µM): 92%
O=C1CCc2cc(Nc3cc(OC4CCOCC4)c([N+](=O)[O-])cc3Cl)ccc2N1 — remaining binding (cell-free assay; competition with immobilised ligand; 1 µM): 99%
F[C@@H]1CCN(c2nccc(-c3cnn4ncccc34)n2)C1 — remaining binding (binding; 1 µM): 100%
